Assay results reported in ChEMBL document CHEMBL1143141, “Regioselective synthesis and antitumor screening of some novel N-phenylpyrazole derivatives” (Bioorg Med Chem, 2008).
≈ marks a conversion by molar mass, not a printed value.

How the values were obtained:
[1] = system: Ehrlich; assay: Antitumor activity against mouse Ehrlich ascites carcinoma cells at 50 ug/ml relative to doxorubicin after 2 hrs; type: functional
How it was run: (§1)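 Ehrlich ascites carcinoma cell suspension was exposed to compound for 2 h. Percent nonviable cells was scored by trypan blue dye exclusion. Potency was calculated from the percentage change relative to doxorubicin, which served as reference. Data are means with SE. Treated and control tubes were compared by one-way ANOVA with Duncan's multiple range test.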

[2] = system: Ehrlich; assay: Antitumor activity against mouse Ehrlich ascites carcinoma cells at 100 ug/ml relative to doxorubicin after 2 hrs; type: functional; how it was run: as §1
[3] = system: Ehrlich; assay: Antitumor activity against mouse Ehrlich ascites carcinoma cells; type: functional, cell-based
How it was run: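 Ehrlich ascites carcinoma cell suspension was exposed to test compound at three levels (25, 50, 100) for 2 h. Nonviable cells were counted by trypan blue exclusion, using a 1:10 water dilution of a 1 g/100 ml dye stock. The IC50 was calculated against a saline control group. Doxorubicin served as positive control.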

[4] = system: Ehrlich; assay: Antitumor activity against mouse Ehrlich ascites carcinoma cells at 25 ug/ml relative to doxorubicin after 2 hrs; type: functional; how it was run: as §1

## COc1cccc2c1C(=O)c1c(O)c3c(c(O)c1C2=O)C[C@@](O)(C(=O)CO)C[C@@H]3O[C@H]1C[C@H](N)[C@H](O)[C@H](C)O1 [DOXORUBICIN]
[1]
  Activity: 55%
[2]
  Activity: 100%
[3]
  IC50: 35 µg/mL (≈ 64.4 µM)
[4]
  Activity: 20%

## Cc1c(C(=O)c2cn(-c3ccccc3)nc2C(=O)Nc2ccccc2)c(C(=O)Nc2ccccc2)nn1-c1ccccc1
[1]
  Activity: 20%
[2]
  Activity: 35%
[3]
  IC50: 70 µg/mL (≈ 124 µM)
[4]
  Activity: 5%

## CC(=O)c1nn(-c2ccc(Br)cc2)cc1C(=O)c1c(C(=O)Nc2ccccc2)nn(-c2ccccc2)c1C
[1]
  Activity: 15%
[2]
  Activity: 25%
[3]
  IC50: > 100 µg/mL
[4]
  Activity: 0%

## CC(=O)c1nn(-c2ccccc2)cc1C(=O)c1c(C(=O)Nc2ccccc2)nn(-c2ccccc2)c1C
[1]
  Activity: 5%
[2]
  Activity: 20%
[3]
  IC50: > 100 µg/mL
[4]
  Activity: 0%

## CCOC(=O)c1nn(-c2ccc(Br)cc2)cc1C(=O)c1c(C(=O)Nc2ccccc2)nn(-c2ccccc2)c1C
[1]
  Activity: 10%
[2]
  Activity: 20%
[3]
  IC50: > 100 µg/mL
[4]
  Activity: 0%

## Cc1c(C(=O)/C=C/N(C)C)c(C(=O)Nc2ccccc2)nn1-c1ccccc1
[1]
  Activity: 5%
[2]
  Activity: 10%
[3]
  IC50: > 100 µg/mL
[4]
  Activity: 0%

## Cc1c(C(=O)c2cn(-c3ccccc3)nc2-c2ccccc2)c(C(=O)Nc2ccccc2)nn1-c1ccccc1
[1]
  Activity: 0%
[2]
  Activity: 0%
[4]
  Activity: 0%

## CCOC(=O)c1nn(-c2ccccc2)cc1C(=O)c1c(C(=O)Nc2ccccc2)nn(-c2ccccc2)c1C
[1]
  Activity: 0%
[2]
  Activity: 10%
[3]
  IC50: > 100 µg/mL
[4]
  Activity: 0%

## CC(=O)c1c(C(=O)Nc2ccccc2)nn(-c2ccccc2)c1C
[1]
  Activity: 0%
[2]
  Activity: 0%
[4]
  Activity: 0%

## CCOC(=O)c1nn(-c2ccc([N+](=O)[O-])cc2)cc1C(=O)c1c(C(=O)Nc2ccccc2)nn(-c2ccccc2)c1C
[1]
  Activity: 0%
[2]
  Activity: 0%
[4]
  Activity: 0%

## CC(=O)c1nn(-c2cccc(C)c2)cc1C(=O)c1c(C(=O)Nc2ccccc2)nn(-c2ccccc2)c1C
[1]
  Activity: 10%
[2]
  Activity: 20%
[3]
  IC50: 100 µg/mL (≈ 199 µM)
[4]
  Activity: 0%

## CC(=O)c1nn(-c2ccc(C)cc2)cc1C(=O)c1c(C(=O)Nc2ccccc2)nn(-c2ccccc2)c1C
[1]
  Activity: 5%
[2]
  Activity: 10%
[3]
  IC50: > 100 µg/mL
[4]
  Activity: 0%
